Assay results taken from ChEMBL document CHEMBL4689842, “EUbOPEN Chemogenomics Library wave 1” (2021).
Several values for one entry are separate records, joined by “and”; a condition that tells them apart may be missing. Identical values can stand only once.

Test system: U2OS
Assay: Multiplex assay against U2OS
Assay type: toxicity, cell-based
Details: human
Procedure, shortened: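 Tubulin, mitochondrial-mass and membrane-permeability phenotypes are per cents of healthy-nucleus cells. Cells were gated by CellPathfinder machine learning into Hoechst high-intensity objects or normal cells, normal cells into healthy, pyknosed or fragmented nuclei, and pyknosed cells into mitotic or apoptotic. Before that, live cells stained at seeding with Hoechst33342, BioTracker Green Microtubule Cytoskeleton Dye, MitoTracker Red and Annexin V Alexa Fluor 680 were imaged on a CQ1 microscope at 37°C and 5% CO2 after compound addition.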

[1] = 12 h, 1 µM, compound concentration 1 uM, replicate 1
[2] = 12 h, 1 µM, compound concentration 1 uM, replicate 2
[3] = 12 h, 10 µM, compound concentration 10 uM, replicate 1
[4] = 12 h, 10 µM, compound concentration 10 uM, replicate 2
[5] = 24 h, 1 µM, compound concentration 1 uM, replicate 1
[6] = 24 h, 1 µM, compound concentration 1 uM, replicate 2
[7] = 24 h, 10 µM, compound concentration 10 uM, replicate 1
[8] = 24 h, 10 µM, compound concentration 10 uM, replicate 2
[9] = 48 h, 1 µM, compound concentration 1 uM, replicate 1
[10] = 48 h, 1 µM, compound concentration 1 uM, replicate 2
[11] = 48 h, 10 µM, compound concentration 10 uM, replicate 1
[12] = 48 h, 10 µM, compound concentration 10 uM, replicate 2

Structure (SMILES): CS(=O)(=O)N1CCCC(NC(=O)[C@H](CCC2CCCCC2)NC(=O)c2ccc(CNc3ncnc4c3nnn4-c3ccccc3)cc2)C1 (some centres not stated) [SR-301]
- Population Apoptotic (%) [1]: 27% and 50% and 35%
- Population Fragmented Nuclei (%) [1]: 13% and 7%
- Population Healthy Nuclei (%) [1]: 74% and 76% and 79%
- Population Hoechst High Intensity Objects (%) [1]: 5% and 4% and 3%
- Population Membrane Permeable-Phenotype (%) [1]: 7% and 4% and 3%
- Population Mitochondria Different-Phenotype (%) [1]: 11% and 9% and 8%
- Population Mitotic Cells (%) [1]: 72% and 50% and 64%
- Population Normal (%) [1]: 94% and 95% and 96%
- Population Pyknosed Nuclei (%) [1]: 12% and 13%
- Total Cell Count [1]: 200 and 294 and 192
- Population Apoptotic (%) [2]: 25% and 63% and 33%
- Population Fragmented Nuclei (%) [2]: 14% and 11%
- Population Healthy Nuclei (%) [2]: 81% and 70% and 89%
- Population Hoechst High Intensity Objects (%) [2]: 19% and 13%
- Population Membrane Permeable-Phenotype (%) [2]: 10% and 2%
- Population Mitochondria Different-Phenotype (%) [2]: 20% and 14% and 10%
- Population Mitotic Cells (%) [2]: 75% and 36% and 66%
- Population Normal (%) [2]: 80% and 86%
- Population Tubulin-Different-Phenotype (%) [2]: 21% and 19% and 12%
- Total Cell Count [2]: 135 and 58 and 69
- Population Apoptotic (%) [3]: 81% and 62% and 53%
- Population Fragmented Nuclei (%) [3]: 21% and 23% and 11%
- Population Healthy Nuclei (%) [3]: 27% and 44% and 78%
- Population Hoechst High Intensity Objects (%) [3]: 10% and 5%
- Population Mitochondria Different-Phenotype (%) [3]: 39% and 28% and 22%
- Population Mitotic Cells (%) [3]: 18% and 37% and 46%
- Population Normal (%) [3]: 89% and 94%
- Population Tubulin-Different-Phenotype (%) [3]: 39% and 52% and 28%
- Total Cell Count [3]: 202 and 154 and 295
- Population Apoptotic (%) [4]: 80% and 75% and 41%
- Population Fragmented Nuclei (%) [4]: 39% and 27%
- Population Healthy Nuclei (%) [4]: 20% and 25% and 58%
- Population Hoechst High Intensity Objects (%) [4]: 4% and 2%
- Population Membrane Permeable-Phenotype (%) [4]: 61% and 54% and 30%
- Population Mitochondria Different-Phenotype (%) [4]: 66% and 54% and 34%
- Population Mitotic Cells (%) [4]: 20% and 25% and 58%
- Population Normal (%) [4]: 95% and 97%
- Population Pyknosed Nuclei (%) [4]: 39% and 47% and 20%
- Population Tubulin-Different-Phenotype (%) [4]: 55% and 54% and 34%
- Total Cell Count [4]: 89 and 86 and 105
- Population Apoptotic (%) [5]: 47% and 48%
- Population Fragmented Nuclei (%) [5]: 10% and 5%
- Population Healthy Nuclei (%) [5]: 82% and 75%
- Population Hoechst High Intensity Objects (%) [5]: 3% and 0%
- Population Membrane Permeable-Phenotype (%) [5]: 5% and 3% and 2%
- Population Mitochondria Different-Phenotype (%) [5]: 6% and 8%
- Population Mitotic Cells (%) [5]: 52% and 51%
- Population Normal (%) [5]: 96% and 99%
- Population Pyknosed Nuclei (%) [5]: 14% and 7%
- Total Cell Count [5]: 350 and 199 and 225
- Population Fragmented Nuclei (%) [6]: 12% and 7%
- Population Healthy Nuclei (%) [6]: 78% and 80% and 86%
- Population Membrane Permeable-Phenotype (%) [6]: 7% and 6%
- Population Mitochondria Different-Phenotype (%) [6]: 20% and 10%
- Population Mitotic Cells (%) [6]: 87% and 60% and 55%
- Population Normal (%) [6]: 80% and 95%
- Population Pyknosed Nuclei (%) [6]: 9% and 12% and 6%
- Population Tubulin-Different-Phenotype (%) [6]: 13% and 26% and 14%
- Total Cell Count [6]: 148 and 64 and 84
- Population Apoptotic (%) [7]: 96% and 87% and 65%
- Population Healthy Nuclei (%) [7]: 25% and 39% and 75%
- Population Mitochondria Different-Phenotype (%) [7]: 29% and 16% and 13%
- Population Normal (%) [7]: 89% and 92% and 96%
- Population Pyknosed Nuclei (%) [7]: 39% and 38% and 13%
- Population Tubulin-Different-Phenotype (%) [7]: 37% and 63% and 44%
- Total Cell Count [7]: 235 and 159 and 307
- Population Apoptotic (%) [8]: 91% and 94% and 89%
- Population Fragmented Nuclei (%) [8]: 25% and 32% and 19%
- Population Hoechst High Intensity Objects (%) [8]: 15% and 21% and 9%
- Population Mitotic Cells (%) [8]: 8% and 5% and 10%
- Population Normal (%) [8]: 84% and 78% and 90%
- Population Pyknosed Nuclei (%) [8]: 49% and 50% and 21%
- Total Cell Count [8]: 98 and 89 and 110
- Population Apoptotic (%) [9]: 58% and 30%
- Population Fragmented Nuclei (%) [9]: 3%
- Population Healthy Nuclei (%) [9]: 84% and 87%
- Population Hoechst High Intensity Objects (%) [9]: 1% and 0%
- Population Membrane Permeable-Phenotype (%) [9]: 2% and 1%
- Population Mitochondria Different-Phenotype (%) [9]: 9% and 7%
- Population Mitotic Cells (%) [9]: 41% and 69% and 74%
- Population Normal (%) [9]: 98% and 99%
- Population Pyknosed Nuclei (%) [9]: 7%
- Total Cell Count [9]: 208 and 559 and 312
- Population Apoptotic (%) [10]: 38% and 21% and 25%
- Population Fragmented Nuclei (%) [10]: 4% and 7% and 9%
- Population Healthy Nuclei (%) [10]: 83% and 76%
- Population Membrane Permeable-Phenotype (%) [10]: 7% and 3%
- Population Mitochondria Different-Phenotype (%) [10]: 13% and 8% and 12%
- Population Mitotic Cells (%) [10]: 61% and 78% and 75%
- Population Normal (%) [10]: 92% and 96% and 85%
- Population Pyknosed Nuclei (%) [10]: 12% and 8% and 13%
- Total Cell Count [10]: 84 and 114 and 231
- Population Apoptotic (%) [11]: 92% and 85% and 62%
- Population Mitochondria Different-Phenotype (%) [11]: 17% and 14% and 9%
- Population Normal (%) [11]: 89% and 91% and 96%
- Population Tubulin-Different-Phenotype (%) [11]: 37% and 75% and 53%
- Total Cell Count [11]: 372 and 170 and 387
- Population Apoptotic (%) [12]: 96% and 100% and 84%
- Population Fragmented Nuclei (%) [12]: 23% and 17% and 12%
- Population Healthy Nuclei (%) [12]: 38% and 68%
- Population Membrane Permeable-Phenotype (%) [12]: 85% and 44%
- Population Mitochondria Different-Phenotype (%) [12]: 81% and 74% and 35%
- Population Mitotic Cells (%) [12]: 3% and 0% and 15%
- Population Normal (%) [12]: 76% and 80% and 92%
- Population Pyknosed Nuclei (%) [12]: 38% and 30% and 19%
- Population Tubulin-Different-Phenotype (%) [12]: 81% and 82% and 30%
- Total Cell Count [12]: 84 and 107 and 142
